Results reported in ChEMBL document CHEMBL2151038, “Synthesis, characterization and biological evaluation of some novel 2,4-thiazolidinediones as potential cytotoxic, antimicrobial and antihyperglycemic agents” (Bioorg Med Chem Lett, 2012).
In brackets after ≈: the same amount, converted by molar mass.

What was measured:
Aspergillus niger = assay: Antifungal activity against Aspergillus niger NCIM 548 after 48 hrs by NCCLS agar well diffusion method; type: functional; conditions: NCIM 548, 48 h
How it was run: (§1)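 Spore suspensions in sterile distilled water adjusted to 10⁶ CFU/mL, 0.1 mL spread on potato-dextrose agar. 6 mm wells received 0.1 mL compound in 1% DMSO (final 16–512 µg/mL). Controls: 1% DMSO and ketoconazole (16 µg/mL). Triplicate plates, 48 h at 28 ± 0.2 °C. MIC = lowest concentration completely inhibiting growth.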

Rattus norvegicus [1] = assay: Antihyperglycemic activity in streptozotocin-induced type 2 diabetic Wistar albino rat assessed as reduction in plasma glucose level at 30 mg/kg, po by glucometer; type: functional
How it was run: (§2)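 Wistar albino rats of either sex, 150–200 g, fasted 16 h. Diabetes induced by nicotinamide 150 mg/kg, then STZ 65 mg/kg in citrate buffer pH 4.5. Glucose confirmed after 48 h. Groups of six. Oral dosing as 0.25% sodium CMC suspension at 10, 30 or 50 mg/kg. Rosiglitazone was the reference. Retro-orbital plasma glucose measured by glucometer before dosing and at 1, 2, 4, 6, 8, 12 and 24 h. Results as mean ± SEM, compared by ANOVA, t-test and Dunnett's test.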

Rattus norvegicus [2] = assay: Antihyperglycemic activity in streptozotocin-induced type 2 diabetic Wistar albino rat assessed as reduction in plasma glucose level at 50 mg/kg, po by glucometer; type: functional; how it was run: as §2
Klebsiella pneumoniae = assay: Antibacterial activity against Klebsiella pneumoniae NCIM 5082 after 24 hrs by NCCLS agar well diffusion method; type: functional; conditions: NCIM 5082, 24 h
How it was run: (§3)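 Nutrient agar seeded with 0.1 mL bacterial suspension (10⁵ CFU/mL in 0.85% saline). 6 mm wells filled with 0.1 mL compound. Plates in triplicate, 37 ± 0.5 °C for 24 h. MIC = lowest concentration giving complete growth inhibition.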

Pseudomonas aeruginosa = assay: Antibacterial activity against Pseudomonas aeruginosa NCIM 2036 after 24 hrs by NCCLS agar well diffusion method; type: functional; conditions: NCIM 2036, 24 h; how it was run: as §3
Micrococcus luteus = assay: Antibacterial activity against Micrococcus luteus NCIM 2155 after 24 hrs by NCCLS agar well diffusion method; type: functional; conditions: NCIM 2155, 24 h; how it was run: as §3
Aspergillus oryzae = assay: Antifungal activity against Aspergillus oryzae NCIM 643 after 48 hrs by NCCLS agar well diffusion method; type: functional; conditions: NCIM 643, 48 h; how it was run: as §1
[3] = Toxicity in mouse assessed as changes in vital functions; type: organism-based; conditions: in vivo
Bacillus pumilus = assay: Antibacterial activity against Bacillus pumilus NCIM 2327 after 24 hrs by NCCLS agar well diffusion method; type: functional; conditions: NCIM 2327, 24 h; how it was run: as §3
Staphylococcus aureus = assay: Antibacterial activity against Staphylococcus aureus NCIM 2079 after 24 hrs by NCCLS agar well diffusion method; type: functional; conditions: NCIM 2079, 24 h; how it was run: as §3
Bacillus subtilis = assay: Antibacterial activity against Bacillus subtilis NCIM 2063 after 24 hrs by NCCLS agar well diffusion method; type: functional; conditions: NCIM 2063, 24 h; how it was run: as §3
Escherichia coli = assay: Antibacterial activity against Escherichia coli NCIM 2065 after 24 hrs by NCCLS agar well diffusion method; type: functional; conditions: NCIM 2065, 24 h; how it was run: as §3
Proteus vulgaris = assay: Antibacterial activity against Proteus vulgaris NCIM 2813 after 24 hrs by NCCLS agar well diffusion method; type: functional; conditions: NCIM 2813, 24 h; how it was run: as §3
Penicillium chrysogenum = assay: Antifungal activity against Penicillium chrysogenum NCIM 738 after 48 hrs by NCCLS agar well diffusion method; type: functional; conditions: NCIM 738, 48 h; how it was run: as §1
Rattus norvegicus [4] = assay: Antihyperglycemic activity in po dosed streptozotocin-induced type 2 diabetic Wistar albino rat assessed as reduction in plasma glucose level by glucometer; type: functional, organism-based; how it was run: as §2
Artemia salina = assay: Cytotoxicity in brine shrimps larvae assessed as mortality after 24 hrs; type: functional; conditions: read-out: ED50 (the source's name)
How it was run: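 Artemia salina nauplii hatched 38 h under constant aeration in sterile brine (sea salt 38 g/L, pH 8.5 with 1 N NaOH). Ten nauplii per vial were exposed to a range of compound concentrations at 37 °C for 24 h under incandescent light, alongside vehicle-treated controls. Survivors were counted, % lethality was taken from mean survivors versus control, and ED50 came from probit analysis.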

Candida albicans = assay: Antifungal activity against Candida albicans NCIM 3102 after 48 hrs by NCCLS agar well diffusion method; type: functional; conditions: NCIM 3102, 48 h; how it was run: as §1
Rattus norvegicus [5] = assay: Antihyperglycemic activity in streptozotocin-induced type 2 diabetic Wistar albino rat assessed as reduction in plasma glucose level at 10 mg/kg, po by glucometer; type: functional; how it was run: as §2

Structure (SMILES)	MIC (Aspergillus niger)	Activity (Rattus norvegicus [1])	Activity (Rattus norvegicus [2])	MIC (Klebsiella pneumoniae)	MIC (Pseudomonas aeruginosa)	MIC (Micrococcus luteus)	MIC (Aspergillus oryzae)	MTD [3]	MIC (Bacillus pumilus)	MIC (Staphylococcus aureus)	MIC (Bacillus subtilis)	MIC (Escherichia coli)	MIC (Proteus vulgaris)	MIC (Penicillium chrysogenum)	Activity (Rattus norvegicus [4])	EC50 (Artemia salina)	MIC (Candida albicans)	Activity (Rattus norvegicus [5])
O=C1NC(=O)/C(=C/c2ccc(/C=C/C(=O)c3ccc4ccccc4c3)cc2)S1	512 µg/mL (≈ 1330 µM)	31.84 mg/dL	36.93 mg/dL	512 µg/mL (≈ 1330 µM)	512 µg/mL (≈ 1330 µM)	512 µg/mL (≈ 1330 µM)	512 µg/mL (≈ 1330 µM)	2000 mg/kg	512 µg/mL (≈ 1330 µM)	512 µg/mL (≈ 1330 µM)	512 µg/mL (≈ 1330 µM)	512 µg/mL (≈ 1330 µM)	512 µg/mL (≈ 1330 µM)	512 µg/mL (≈ 1330 µM)	Dose-dependent effect	48.1 µg/mL (≈ 125 µM)	512 µg/mL (≈ 1330 µM)	23.75 mg/dL
O=C1NC(=O)/C(=C/c2ccc(/C=C/C(=O)c3ccccc3)cc2)S1	512 µg/mL (≈ 1530 µM)	11.51 mg/dL	15.61 mg/dL	512 µg/mL (≈ 1530 µM)	256 µg/mL (≈ 763 µM)	512 µg/mL (≈ 1530 µM)	512 µg/mL (≈ 1530 µM)	2000 mg/kg	256 µg/mL (≈ 763 µM)	512 µg/mL (≈ 1530 µM)	256 µg/mL (≈ 763 µM)	256 µg/mL (≈ 763 µM)	512 µg/mL (≈ 1530 µM)	512 µg/mL (≈ 1530 µM)	Dose-dependent effect	44.7 µg/mL (≈ 133 µM)	512 µg/mL (≈ 1530 µM)	
O=C1NC(=O)/C(=C/c2ccc(/C=C/C(=O)c3cc(O)ccc3O)cc2)S1	256 µg/mL (≈ 697 µM)	38.86 mg/dL	47.73 mg/dL	256 µg/mL (≈ 697 µM)	512 µg/mL (≈ 1390 µM)	512 µg/mL (≈ 1390 µM)	256 µg/mL (≈ 697 µM)	2000 mg/kg	256 µg/mL (≈ 697 µM)	256 µg/mL (≈ 697 µM)	512 µg/mL (≈ 1390 µM)	256 µg/mL (≈ 697 µM)	512 µg/mL (≈ 1390 µM)	128 µg/mL (≈ 348 µM)	Dose-dependent effect	46.7 µg/mL (≈ 127 µM)	128 µg/mL (≈ 348 µM)	30.74 mg/dL
O=C1NC(=O)/C(=C/c2ccc(/C=C/C(=O)c3ccc([N+](=O)[O-])cc3)cc2)S1	512 µg/mL (≈ 1350 µM)	16.74 mg/dL	22.73 mg/dL	512 µg/mL (≈ 1350 µM)	256 µg/mL (≈ 673 µM)	512 µg/mL (≈ 1350 µM)	512 µg/mL (≈ 1350 µM)	2000 mg/kg	512 µg/mL (≈ 1350 µM)	512 µg/mL (≈ 1350 µM)	256 µg/mL (≈ 673 µM)	512 µg/mL (≈ 1350 µM)	512 µg/mL (≈ 1350 µM)	256 µg/mL (≈ 673 µM)	Dose-dependent effect	49.3 µg/mL (≈ 130 µM)	256 µg/mL (≈ 673 µM)	13.63 mg/dL
O=C1NC(=O)/C(=C/c2ccc(/C=C/C(=O)c3ccccc3O)cc2)S1	512 µg/mL (≈ 1460 µM)		14.44 mg/dL	512 µg/mL (≈ 1460 µM)	256 µg/mL (≈ 729 µM)	512 µg/mL (≈ 1460 µM)	512 µg/mL (≈ 1460 µM)	2000 mg/kg	512 µg/mL (≈ 1460 µM)	256 µg/mL (≈ 729 µM)	512 µg/mL (≈ 1460 µM)	256 µg/mL (≈ 729 µM)	512 µg/mL (≈ 1460 µM)	512 µg/mL (≈ 1460 µM)	Dose-dependent effect	41.4 µg/mL (≈ 118 µM)	512 µg/mL (≈ 1460 µM)	
Cc1cccc(C(=O)/C=C/c2ccc(/C=C3\SC(=O)NC3=O)cc2)c1O	128 µg/mL (≈ 350 µM)	43.14 mg/dL	49.99 mg/dL	64 µg/mL (≈ 175 µM)	64 µg/mL (≈ 175 µM)	512 µg/mL (≈ 1400 µM)	128 µg/mL (≈ 350 µM)	2000 mg/kg	128 µg/mL (≈ 350 µM)	128 µg/mL (≈ 350 µM)	64 µg/mL (≈ 175 µM)	64 µg/mL (≈ 175 µM)	32 µg/mL (≈ 87.6 µM)	256 µg/mL (≈ 701 µM)	Dose-dependent effect	33.1 µg/mL (≈ 90.6 µM)	64 µg/mL (≈ 175 µM)	36.76 mg/dL
O=C1NC(=O)/C(=C/c2ccc(/C=C/C(=O)c3cccs3)cc2)S1	32 µg/mL (≈ 93.7 µM)	11.66 mg/dL	13.71 mg/dL	16 µg/mL (≈ 46.9 µM)	32 µg/mL (≈ 93.7 µM)	32 µg/mL (≈ 93.7 µM)	32 µg/mL (≈ 93.7 µM)	2000 mg/kg	16 µg/mL (≈ 46.9 µM)	32 µg/mL (≈ 93.7 µM)	32 µg/mL (≈ 93.7 µM)	32 µg/mL (≈ 93.7 µM)	64 µg/mL (≈ 187 µM)	32 µg/mL (≈ 93.7 µM)	Dose-dependent effect	4 µg/mL (≈ 11.7 µM)	32 µg/mL (≈ 93.7 µM)	
CC(=O)N1CCN(c2ccc(OCC3COC(Cn4ccnc4)(c4ccc(Cl)cc4Cl)O3)cc2)CC1 (stereo unspecified) [KETOCONAZOLE]	16 µg/mL (≈ 30.1 µM)						16 µg/mL (≈ 30.1 µM)							16 µg/mL (≈ 30.1 µM)			16 µg/mL (≈ 30.1 µM)	
